Published values from different studies.
Lines come from different studies, so protocols differ.
Target: Dual specificity protein kinase CLK2 (CLK2, Homo sapiens, UniProt P49760)

| test | setting | quantity | result | Compound |
| --- | --- | --- | --- | --- |
| enzyme activity, inhibitor | 1 µM | activity vs control | 105% | CC(C)S(=O)(=O)c1ccc2nccc(Nc3ccc4sc(C5CCCC5)nc4c3)c2c1 |
| enzyme activity, inhibitor | 0.2 µM | inhibition | 47.4% | C#Cc1cc(-c2cc(Nc3nc(N[C@@H](C)c4ccc(F)cn4)ncc3Cl)n[nH]2)ccc1C=O |
| binding, competition with immobilised ligand | 0.5 µM | remaining binding | 100% | CCCCC(=O)Nc1ccc(-c2ccc3ncn(CCC)c(=O)c3c2)cn1 |
| binding | 0.1 µM | remaining binding | 47% | C1=C/COCc2cc(ccc2OCCN2CCCC2)Nc2nccc(n2)-c2cccc(c2)COC/1 |
| enzyme activity, inhibitor | 0.1 µM | inhibition | 8.32% | Cc1cc(O)c(-c2ccc([C@@H](C)CN(C)C)cc2)c2c1[nH]c(=O)c1sccc12 |
| enzyme activity, inhibitor | 1 µM | inhibition | 2% | C=CC(=O)N1CCC[C@@H](n2nc(-c3ccc(Oc4ccccc4)cc3)c3c(N)ncnc32)C1 |
| binding | 1 µM | remaining binding | 100% | Cc1ccc(NC(=O)c2ccnc(C(F)(F)F)c2)cc1-c1cc(OCCO)nc(N2CCOCC2)c1 |
| enzyme activity, inhibitor | 1 µM | inhibition | 54% | CO[C@@H]1[C@H](N(C)C(=O)c2ccccc2)C[C@H]2O[C@]1(C)n1c3ccccc3c3c4c(c5c6ccccc6n2c5c31)C(=O)NC4 |
| cell-free assay | 1 µM | remaining signal | 1% | C[C@H]1CC[C@H](n2c3cnccc3c3cnc(Nc4ccc5c(n4)CCN(C(=O)CO)C5)nc32)CC1 |
